# SR-BI uptake up – activators of SR-BI mediated HDL lipid uptake; 0.096% of 320,000 active; CHO ldlA[mSR-BI] cells, DiI-HDL uptake fluorescence, 3 h; 100 = double the neutral-control signal; AID 504775; activation, % at 12.5 µM;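 active = mean replicate activation of at least 60% and every replicate at or above 60%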;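 note: 0% = median plate neutral-control signal and 100% = twice that signal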
#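 Test system: SR-BI-overexpressing, LDLR-lacking CHO cells; Also added: labelled HDL, 10 µg/mL; Measured by: bottom-read cell fluorescence after medium removal, ex 550/em 595 nm; Timing: 3 h uptake period with compound, 37 °C; Buffer or medium: F12, 0.5% BSA, 25 mM HEPES; Doses: single compound concentration, delivered by pin transfer.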
# NSD2 HMT inh – inhibitors of human histone methyltransferase NSD2. 0.54% of 310,000 active. inhibition, % at 12.5 µM. NSD2 peptide methylation, AlphaScreen, 120 min
# CDK5 p35 inh – inhibitors of human CDK5/p35 kinase | Recombinant CDK5/p35, ADP-Glo luminescence, 60 min | 0.01% of 330,000 active | inhibition, % at 10 µM | AID 488839 | Q00535+Q15078;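 active = highest replicate inhibition of at least 50% and at least 75% of replicates reaching 50%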;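 note: plate controls were DMSO neutral control for no effect and GW8510 at 10 µM for full effect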
# Target sequence (Q00535 whole entry, looked up): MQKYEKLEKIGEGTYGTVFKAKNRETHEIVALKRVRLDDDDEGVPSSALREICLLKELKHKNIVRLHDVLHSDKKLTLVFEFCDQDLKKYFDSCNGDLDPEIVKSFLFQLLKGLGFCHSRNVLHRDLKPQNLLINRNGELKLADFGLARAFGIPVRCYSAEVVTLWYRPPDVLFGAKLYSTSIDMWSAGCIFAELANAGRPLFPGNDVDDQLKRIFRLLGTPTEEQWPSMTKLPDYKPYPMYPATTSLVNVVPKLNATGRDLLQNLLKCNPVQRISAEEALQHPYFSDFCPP
# Target sequence (Q15078 whole entry, looked up): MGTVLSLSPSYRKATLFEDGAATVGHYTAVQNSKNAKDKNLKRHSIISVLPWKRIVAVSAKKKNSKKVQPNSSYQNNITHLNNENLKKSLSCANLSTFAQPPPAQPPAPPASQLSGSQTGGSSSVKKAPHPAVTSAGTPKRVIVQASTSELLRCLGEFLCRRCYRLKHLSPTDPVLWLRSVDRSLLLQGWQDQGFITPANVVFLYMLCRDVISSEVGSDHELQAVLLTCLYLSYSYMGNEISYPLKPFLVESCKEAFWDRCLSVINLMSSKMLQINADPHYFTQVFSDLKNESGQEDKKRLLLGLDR
# dFosB act-1 – activators of mouse delta FosB homodimer; P13346; purified delta FosB, TAMRA-CDK5 oligo fluorescence polarization; percent of positive-control signal above neutral wells; activation, % at 25 µM; 0.99% of 340,000 active;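 active = mean activation above about 17%, with every replicate also reaching it, limit read from the data, passing the limit was not always enough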
# DYRK1A inh – Dyrk1A (rat) kinase inhibition; ADP-Glo luminescence, NFATc1 peptide; inhibition, % at 12.5 µM; 0.43% of 310,000 active; AID 504441;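 note: plate controls were vehicle with enzyme for no effect and no enzyme for full effect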
# SR-BI HDL uptake – mouse SR-BI HDL lipid transfer inhibition; Q61009; ldlA[mSR-BI] CHO cells, DiI-HDL uptake fluorescence, 3 h; inhibition, % at 12.5 µM; 0.96% of 320,000 active; AID 488896;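 active = mean replicate inhibition of at least 70% and a set share of replicates each scoring 70 or more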;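 note: 0% = median of neutral control wells and 100% = median of positive control wells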
# dFosB act-2 – activators of mouse delta FosB homodimer DNA binding | shares compounds with dFosB act-1 | purified delta FosB, TAMRA-CDK5 oligo fluorescence polarization; normalised: neutral wells 0, positive control 100 | activation, % at 24.9 µM | 2,400 tested, under 10 active | AID 588690;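 active = highest replicate activation at or above 34% and every replicate reaching that threshold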;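 note: higher polarization means more probe DNA bound by delta FosB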
# * marks the source's active call; other numbers are inactive results; / = not tested or not shown. Compounds with a hit are over-represented: about 2.5% of the library has one in this group of screens. Cut-off read from the data, not from the text of the source, unless noted: active = inhibition above about 50%; inactive = the rest.
SMILES,SR-BI uptake up,NSD2 HMT inh,CDK5 p35 inh,dFosB act-1,DYRK1A inh,SR-BI HDL uptake,dFosB act-2
O=C(COc1ccc(/C=N/NC(=O)c2ccccc2O)cc1)Nc1ccc([N+](=O)[O-])cc1,-53.2,5.6,-0.3,24.4*,1.6,53.2,-3.3
CCc1nc(CN(C)C(=O)C2CCC(=O)N(Cc3cccc(F)c3)C2)no1 (stereo unspecified),5.6,-0.8,1.3,-3.6,-4.5,-5.6,/
CC(C)n1ncc2c(C(=O)NCCc3ccc(F)cc3)cc(C3CC3)nc21,-48.6,-8.1,0.1,-10.2,13.0,48.6,/
CCc1cc2cc3c(cc2nc1SCC(=O)Nc1cc(C)on1)OCO3,-4.9,3.1,-0.1,49.2*,-6.9,4.9,-1.9
O=C(Cc1ccc(Cl)cc1)NNC1CC(=O)N(c2ccc3ccccc3c2)C1=O (stereo unspecified),-5.1,1.4,0.0,31.9*,4.8,5.1,2.6
O=C(CSc1nc(-c2cccs2)cc(C(F)(F)F)n1)NCc1ccccc1,3.9,-10.5,-0.6,21.5*,3.5,-3.9,5.2
Cc1ccc(-c2nc(NC(=O)CSc3nnnn3-c3ccccc3)ns2)cc1,-9.1,-0.6,0.9,37.8*,2.7,9.1,1.5
CC(/C=N/NC(=O)c1ccc(Cn2cc([N+](=O)[O-])cn2)o1)=C\c1ccccc1,-39.0,0.3,-0.6,27.9*,0.0,39.0,3.9
Cc1ccc(NC(=O)NNC(=O)c2cc3ccccc3cc2O)cc1C,-1.6,2.4,0.9,54.2*,3.5,1.6,4.1
O=C(NCCS(=O)(=O)N1CCN(c2ccccc2)CC1)C1CC1,12.5,1.2,-0.5,7.9,4.1,-12.5,/
Cc1ccc(OCCn2c(C)c(/C=N/n3cnnc3)c3ccccc32)cc1,-31.3,/,0.0,31.2*,-0.8,31.2,4.9
Cc1nc(N2CCN(Cc3ccccc3)CC2)nc2c1C(=O)CC(c1ccco1)C2 (stereo unspecified),-45.4,1.4,-0.6,-1.4,3.5,45.4,/
Cc1nnc2sc(-c3cccc(F)c3)nn2c1=O,6.8,0.2,-1.4,-4.5,-0.1,-6.8,/
Cc1c(C)c2c(C)nn(-c3ccccc3)c2[nH]c1=O,-4.9,-0.7,-2.6,-9.0,0.6,4.9,/
O=C(Nc1ccc(F)cc1)Nc1ccc(Cl)cn1,-12.3,-2.1,1.9,41.8*,1.0,12.3,0.9
CCOc1ccc(-n2c(SCC(=O)Nc3cc(C)c(NC(=O)c4ccccc4)cc3OC)nnc2-c2ccncc2)cc1,/,-3.2,/,/,/,/,/
Cc1ccc(-n2nnnc2SCC(=O)Nc2ccc3c(c2)COC3=O)cc1C,16.2,-4.8,-1.5,53.6*,-5.3,-16.2,-3.4
Cc1ccc(CCNC(=O)C2CCCN(S(=O)(=O)c3cccc4nsnc34)C2)cc1 (stereo unspecified),-38.1,-2.6,-1.1,46.9*,-3.5,38.1,3.2
COc1ccc(CCN(Cc2cccs2)S(=O)(=O)c2ccc(C)s2)cc1OC,/,-2.2,/,/,/,/,/
CC1(Cc2ccc(F)cc2)C(=O)Nc2ccc(S(=O)(=O)NC3CCCCC3)cc21 (stereo unspecified),/,2.7,/,/,/,/,/
Brc1ccc2c(c1)OCCOCCOc1cc(Br)ccc1OCCOCCOCCO2,-27.1,/,1.2,-1.8,0.3,27.1,/
COc1ccc(C(=O)C=Cc2ccc(OCc3ccccc3)c(OC)c2)cc1OC,/,0.1,/,/,/,/,/
CCC[C@@H](CN1CCC[C@H]1CN1C(N)=NC[C@H]1CC(C)C)N1C[C@@H](Cc2ccccc2)N(CCc2ccc(Cl)c(Cl)c2)C1=N,-12.1,/,7.3,3.1,-1.1,12.1,/
N#C/C(=C/c1ccc(CNC(=O)C(=O)Nc2cc(Cl)cc(Cl)c2)o1)C(=O)NCc1cccnc1,-40.7,0.1,1.3,52.5*,-6.0,40.6,0.2
O=C(Nc1ccc(-c2nc3ccccc3[nH]2)cc1)c1c(F)c(F)c(F)c(F)c1F,-16.2,-0.9,-9.3,28.8*,1.7,16.2,0.4
SMILES,SR-BI uptake up,NSD2 HMT inh,CDK5 p35 inh,dFosB act-1,DYRK1A inh,SR-BI HDL uptake,dFosB act-2
COc1cccc(NC(=O)Nc2nnc([C@@H]3C[C@H](O)[C@@H](CO)O3)s2)c1,/,0.3,/,/,/,/,/
COc1cc(OC)c2nc(C)c3c(c2c1)N(c1ccc(O)cc1)CC3,42.0,3.9,0.5,46.7*,-6.4,-42.0,5.8
COc1ccc(N(CC(=O)Nc2cccc(C)c2)S(=O)(=O)c2ccc(C)cc2)cc1OC,4.5,-4.2,0.5,13.9,7.5,-4.5,/
CCC(C)n1c(=O)c(C(=O)Nc2ccccc2S(N)(=O)=O)c(O)c2ccccc21 (stereo unspecified),-7.0,5.4,0.8,74.4*,-6.1,7.0,2.0
COc1ccc(OC)c(S(=O)(=O)Nc2ccc(C(=O)Nc3cc(C)on3)cc2)c1,/,0.4,/,/,/,/,/
CSC(=Cc1ccc(C(=O)c2ccc(C)cc2)n1C)S(C)=O (stereo unspecified),/,4.1,/,/,/,/,/
COc1ccccc1NS(=O)(=O)c1cccc(NC(=O)Nc2ccc(Cl)cc2)c1,-13.8,0.4,-0.2,25.7*,-0.7,13.8,1.3
O=C1CCC[C@H]2C[C@H](NCc3ccco3)CC[C@]23CCCN13,/,-0.9,/,/,/,/,/
O=C(CCCC(=O)Nc1ccccc1Br)N/N=C/c1c(F)cccc1Cl,5.4,2.5,-1.1,26.6*,-3.2,-5.4,4.9
CCOc1ccc(C(=O)CN2CCN(S(=O)(=O)c3ccc(Cl)cc3)CC2)cc1,-5.2,-2.5,-4.4,-20.9,6.7,5.2,/
O=C(Cn1nnc(-c2ccc(F)cc2)n1)N1CCCCC1,/,-4.0,-1.1,-4.1,-3.9,/,/
COc1ccc(-c2nn(C)c(=O)c3ccccc23)cc1NC(=O)Cn1nc(-c2ccccc2)c2ccccc2c1=O,-18.8,/,0.5,18.9*,8.3,18.8,-1.2
Cc1nn(Cc2ccccc2Cl)c2sc(C(=O)NC(C)(C)C)cc12,-0.7,8.6,0.9,-13.4,0.8,0.7,/
CN(C)c1ccc(CNC(=O)CN(C)S(=O)(=O)c2ccc3c(c2)c(=O)n(C)c(=O)n3C)cc1,11.1,4.2,0.7,-4.4,0.1,-11.1,/
COCCCNC(=O)CSc1nnc(-c2cccnc2)n1C1CCCCC1,/,-4.5,/,/,/,/,/
CC(=O)c1ccc(N(C(=O)CS(=O)CC(=O)Nc2ccc(F)cc2)C(C(=O)NC2CCCCC2)c2cccs2)cc1 (stereo unspecified),16.6,-1.1,-0.7,20.1*,-6.2,-16.6,1.3
O=C(Nc1cc(Cl)ccc1Cl)c1cc(-c2ccco2)on1,-62.5,-2.8,0.9,18.4*,-5.6,62.5,-3.8
Cc1ccc2c(c1)C1NC(=S)NC(C)(O2)C1C(=O)Nc1ccc(Cl)cc1 (stereo unspecified),-39.5,-1.7,2.1,39.5*,-7.8,39.5,0.4
Cn1c(CC(=O)NNC(=O)c2ccccc2[N+](=O)[O-])nc2ccccc21,9.2,-2.5,-0.3,-4.0,-2.2,-9.2,/

# From PubChem
